Laboratory results taken from ChEMBL document CHEMBL1671867, “Novel polymyxin derivatives carrying only three positive charges are effective antibacterial agents” (Antimicrob Agents Chemother, 2008).
pIC50: −log10 of the molar value. Bridge positions count the residues as written; N and C are the ends. Square brackets hold non-standard residues; d marks the D form. Peptide text beside a SMILES is read from it. * marks the point of attachment. Octanoyl = CCCCCCCC(=O)*; Dab = NCC[C@H](N)C(=O)O; Abu = CC[C@H](N)C(=O)O

Experiments:
[1] = Inhibition of [3H]gentamicin binding to brush border membrane of renal cortex
Outline: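 Brush border membrane vesicles prepared from male albino rat renal cortex by Mg2+-EGTA precipitation. Incubated with 20 μM [3H]gentamicin in 10 mM HEPES pH 7.5 with 300 mM mannitol, with or without compound, 60 min at 4°C. Then filtered, washed, and bound radioactivity counted by scintillation. IC50 fitted with the Hill equation.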

V79 = test: Cytotoxicity against chinese hamster V79 cells at […] to 128 ug/ml after 24 hrs; assay type: cell-based, Cricetulus griseus; details: v79, 24 h

pIC50 [1]: 3.73
SMILES: CCCCCCCC(=O)N[C@H](C(=O)N[C@@H](CC)C(=O)N[C@H]1CCNC(=O)[C@H]([C@@H](C)O)NC(=O)[C@H](CCN)NC(=O)[C@H](CCN)NC(=O)[C@H](CC(C)C)NC(=O)[C@@H](Cc2ccccc2)NC(=O)[C@H](CCN)NC1=O)[C@@H](C)O (Octanoyl-T[Abu][Dab][Dab][dF]L[Dab][Dab]T; lactam 3-C)
Activity (V79): Non-toxic
